Values joined by “and” are separate entries in the source; they are usually repeats but may differ in a detail not shown here. Equal entries are not always repeated.
How the values were obtained:
Leishmania major [1] = test: Antileishmanial activity against Leishmania major MHOM/IL/67/JERICHO-2 after 24 hrs by dye exclusion method; type: functional
Method in brief: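 Promastigotes were grown at 25 °C in medium 199 with 20% heat-inactivated FCS, penicillin/streptomycin, L-glutamine, HEPES, adenine, hemin and biotin. They were resuspended at 5 × 10⁵ viable cells/mL and exposed to serial peptide dilutions at 25 °C with agitation. Viability was counted by trypan blue exclusion in a haemocytometer.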

[2] = Toxicity assessed as hemolytic activity in human red blood cells after 30 mins; type: cell-based, Erythrocyte; settings: read-out: HD50
Method in brief: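 Serially diluted peptides were incubated with 10⁸ washed human RBC (100 µL) for 30 min at 37 °C with agitation. After centrifugation at 900g for 10 min, haemoglobin in the supernatant was read at 550 nm. Distilled water gave maximal lysis. HC₅₀ is the mean from at least two independent experiments run in triplicate.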

Escherichia coli [3] = test: Antibacterial activity against Escherichia coli HB101 after 24 hrs by microdilution serial twofold assay; type: functional; settings: HB101, 24 h
Method in brief: (§1)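 Bacteria grown in static culture at 37 °C in Mueller Hinton broth and diluted to 5 × 10⁵ CFU/mL. Peptides were tested by twofold serial microdilution starting from 100 μg/mL, with peptide-free control wells. The MIC was the lowest concentration with no rise in turbidity after overnight incubation at 37 °C. Values are means of at least two independent experiments run in duplicate.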

Escherichia coli [4] = test: Antibacterial activity against Escherichia coli HB101 after 3 hrs by microdilution serial twofold assay; type: functional; settings: HB101, 3 h, read-out: LD50 (the source's name)
Method in brief: (§2)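 Mueller Hinton Broth static cultures grown at 37 °C and diluted to 5 × 10⁵ CFU/mL. Peptides were tested by twofold serial microdilution starting from 100 μg/mL in a final volume of 200 μL, with peptide-free controls. After 3 h incubation, cultures were serially 10-fold diluted in PBS and plated on Mueller Hinton Agar. Counts were taken after 24 h at 37 °C. Value is the dose giving 50% bacterial lethality.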

Staphylococcus aureus [5] = test: Antibacterial activity against Staphylococcus aureus Cowan 1 NCTC 8530 after 24 hrs by microdilution serial twofold assay; type: functional; settings: Cowan 1, 24 h; method in brief: as §1
Staphylococcus aureus [6] = test: Antibacterial activity against Staphylococcus aureus Cowan 1 NCTC 8530 after 3 hrs by microdilution serial twofold assay; type: functional; settings: Cowan 1, 3 h, read-out: LD50 (the source's name); method in brief: as §2
Leishmania major [7] = test: Antileishmanial activity against Leishmania major MHOM/IL/67/JERICHO-2 assessed as protozoal viability after 24 hrs by dye exclusion method; type: functional
Method in brief: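 Promastigotes grown at 25 °C in supplemented medium 199 containing 20% heat-inactivated FCS, then resuspended at 5 × 10⁵ viable/mL with serially diluted peptides. After 24 h at 25 °C with agitation, viable cells were counted by haemocytometer using trypan blue exclusion. LC₅₀ is the 50% survival reduction versus an untreated culture, fitted by nonlinear regression. Run in triplicate.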

Bacillus subtilis = test: Antibacterial activity against Bacillus subtilis ATCC 9466 after 24 hrs by microdilution serial twofold assay; type: functional; settings: ATCC 9466, 24 h
Staphylococcus aureus [8] = test: Antibacterial activity against Staphylococcus aureus ATCC 6538P after 24 hrs by microdilution serial twofold assay; type: functional
Pseudomonas aeruginosa [9] = test: Antibacterial activity against Pseudomonas aeruginosa ATCC 15442 after 24 hrs by microdilution serial twofold assay; type: functional; settings: ATCC 15442, 24 h
Staphylococcus aureus [10] = test: Antibacterial activity against multi drug-resistant Staphylococcus aureus after 24 hrs by microdilution serial twofold assay; type: functional
Method in brief: (§3)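 Mueller Hinton Broth cultures grown statically at 37 °C and diluted to 5 × 10⁵ CFU/mL. Twofold serial microdilution from 100 μg/mL peptide, final volume 200 μL, with peptide-free controls. MIC is the lowest concentration with no turbidity increase after overnight incubation at 37 °C. Means come from at least two independent experiments run in duplicate.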

Burkholderia cepacia = test: Antibacterial activity against Burkholderia cepacia 6/06 after 24 hrs by microdilution serial twofold assay; type: functional; method in brief: as §1
Pseudomonas aeruginosa [11] = test: Antibacterial activity against multi drug-resistant Pseudomonas aeruginosa after 24 hrs by microdilution serial twofold assay; type: functional; method in brief: as §3
[12] = test system: Stenotrophomonas maltophilia; test: Antibacterial activity against Stenotrophomonas maltophilia FC after 24 hrs by microdilution serial twofold assay; type: functional; method in brief: as §1
Candida albicans = test: Antifungal activity against wild type Candida albicans by broth microdilution method; type: functional
Method in brief: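 Wild-strain yeast was tested in triplicate by broth microdilution following NCCLS recommendations. The MIC was the lowest peptide concentration with no increase in turbidity after overnight incubation at 37 °C.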

Substance | MIC (Leishmania major [1]) | HC50 at 0.5 h [2] [µM] | MIC (Escherichia coli [3]) [µM] | LC50 (Escherichia coli [4]) [µM] | MIC (Staphylococcus aureus [5]) [µM] | LC50 (Staphylococcus aureus [6]) [µM] | LC50 (Leishmania major [7]) | MIC (Bacillus subtilis) [µM] | MIC (Staphylococcus aureus [8]) [µM] | MIC (Pseudomonas aeruginosa [9]) [µM] | MIC (Staphylococcus aureus [10]) [µM] | MIC (Burkholderia cepacia) [µM] | MIC (Pseudomonas aeruginosa [11]) [µM] | MIC [12] [µM] | MIC (Candida albicans) [µM]
H-ALWKTMLKKLGT-NH2 | 100 µg/mL and 54.2 µM | > 100 | > 54 | 54 | > 54 | 54 | 50 µg/mL and 27.1 µM |  |  |  |  |  |  |  | 
H-ALWKTMLKKLGTM-NH2 | 100 µg/mL and 50.6 µM | > 100 | 50.6 | 22.7 | > 50.6 | 50.6 | 50 µg/mL and 25.3 µM |  |  |  |  |  |  |  | 
H-ALWKTMLKKLGTMA-NH2 | 100 µg/mL and 48.8 µM | > 100 | 48.8 | 20.5 | > 48.8 | 28.3 | 50 µg/mL and 24.4 µM |  |  |  |  |  |  |  | 
H-ALWKTMLKKLGTMAL-NH2 | 50 µg/mL and 22.8 µM | > 100 | 2.9 | 1.4 | 11.5 | 2.7 | 19 µg/mL and 8.7 µM | 5.7 | 5.7 | > 47 | > 47 | 23.7 | > 47 | > 45 | 23.7
H-ALWKTMLKKLGTMALHAGK-NH2 | 50 µg/mL and 17.9 µM | > 100 | 3.6 | < 1.8 | 35.9 | 10.7 | 22 µg/mL and 7.9 µM |  |  |  |  |  |  |  | 
H-ALWKTMLKKLGTMALHAGKAALGAAADTI-NH2 | 25 µg/mL and 6.1 µM | > 100 | 2.7 | 2.2 | 2.7 | < 1.5 | 9.6 µg/mL and 2.3 µM |  |  |  |  |  |  |  | 
H-ALYKTMLKKLGTMAL-NH2 |  | > 100 | > 46.7 | > 46.7 | > 46.7 | > 46.7 |  | > 45 | > 45 | > 45 | > 45 | > 45 | > 45 | > 45 | > 45
H-KALWKTMLKKLGTMAL-NH2 |  | > 100 | 2.6 | < 0.8 | 20.8 | 2.7 |  | 21 | 2.6 | 5.2 | > 42 | 42 | 21 | 21 | 10.1
